Measured values from ChEMBL document CHEMBL3871300, “Synthesis and evaluation of the anti-proliferative activity of diaryl-3-pyrrolin-2-ones and fused analogs” (Bioorg Med Chem Lett, 2017).

Assays:
[1] = Antiproliferative activity against human U937 cells after 48 hrs by MTT assay; assay type: functional, cell-based; details: U-937, 48 h
Summary of the method: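 Human promonocytic U-937 cells exposed to compound for 48 h, then MTT added as an indirect viability read-out via mitochondrial activity. IC50 taken as the concentration reducing viability to 50% of mock-treated cells. Values averaged from at least three independent runs, each with eight replicates, with standard errors; n gives the number of independent runs.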

[2] = Cytotoxicity against human U937 cells assessed as cell viability at antiproliferative IC50 after 48 hrs by trypan exclusion assay; assay type: functional, U-937

**Q.** Which IC50 [1] does the source give for `COc1ccc(C2=CC(=O)NC2)cc1OC` here?
**A.** > 100 µM

**Q.** Which results are given for `COc1cc(C2=C(c3cc(OC)c(OC)c(OC)c3)C(=O)NC2)cc(OC)c1OC`?
**A.** IC50 [1]: 11 µM; Activity [2]: 51%

**Q.** Which IC50 [1] does the source give for `Cn1cc(C2=CC(=O)NC2)c2ccccc21` here?
**A.** > 100 µM

**Q.** For `COc1cc2c3c(c4cc(OC)c(OC)cc4c2cc1OC)C(=O)NC3`, which IC50 [1] is on record?
**A.** > 100 µM

**Q.** For `COc1cc(C2=CC(=O)NC2)cc(OC)c1OC`, which IC50 [1] is on record?
**A.** > 100 µM

**Q.** With `COc1ccc(C2=C(c3ccc(OC)c(OC)c3)C(=O)NC2)cc1OC` as the compound, how does the IC50 [1] read?
**A.** 57 µM

**Q.** For `COc1cc2c3c(c4c5ccccc5n(C)c4c2cc1OC)C(=O)NC3`, which IC50 [1] is on record?
**A.** 48 µM

**Q.** With `COc1ccc(C2=C(c3cn(C)c4ccccc34)CNC2=O)cc1OC` as the compound, how does the IC50 [1] read?
**A.** > 100 µM

**Q.** Which IC50 [1] does the source give for `COc1ccc(C2=C(c3ccc(OC)cc3)C(=O)NC2)cc1` here?
**A.** 13 µM

**Q.** Which IC50 [1] does the source give for `COc1cc(C2=C(c3ccccc3)CNC2=O)cc(OC)c1OC` here?
**A.** 33 µM

**Q.** For `COc1cc(C2=C(c3cn(C)c4ccccc34)C(=O)NC2)cc(OC)c1OC`, which IC50 [1] is on record?
**A.** 38 µM

**Q.** For `Cn1cc(C2=C(c3ccccc3)CNC2=O)c2ccccc21`, which IC50 [1] is on record?
**A.** > 100 µM

**Q.** For `COc1cc(C2=C(c3ccccc3)C(=O)NC2)cc(OC)c1OC`, which IC50 [1] is on record?
**A.** 84 µM

**Q.** Which IC50 [1] does the source give for `COc1ccc(C2=C(c3cn(C)c4ccccc34)C(=O)NC2)cc1OC` here?
**A.** 10 µM

**Q.** What about the Activity [2] of the same compound?
**A.** 61%
